Activity calls are given as the source filed them. No cut-off for these calls is given here.
Key:
[1] = test system: Norovirus; test: Antiviral activity against human norovirus infected in human HG23 cells assessed as inhibition of viral replication at 10 uM after 3 days by qRT-PCR analysis relative to control; assay type: functional; set-up: scale not given: the % may be the effect or the level left
[2] = Cytotoxicity against human HG23 cells assessed as cell viability at 10 uM after 3 days by tetrazolium dye based assay relative to control; settings: read-out: Activity
Procedure, shortened: (§1)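 HG23 cells were treated with DMSO or compound for 3 days, at 10 μM for single-point testing or across a dose range for CC50. Viability was read with a tetrazolium salt (EZ-CYTOX) reagent. Values are means of the most representative triplicate experiment with standard deviations.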

[3] = Cytotoxicity against human HG23 cells assessed as reduction in cell viability after 3 days by tetrazolium dye based assay; procedure, shortened: as §1
[4] = test system: Norovirus; test: Antiviral activity against human norovirus infected in human HG23 cells assessed as inhibition of viral replication after 3 days by qRT-PCR analysis; assay type: functional, organism-based; settings: HG23, 72 h
[5] = Therapeutic index, ratio of CC50 for cytotoxicity against human HG23 cells harboring human norovirus replicons to EC50 for antiviral activity against norovirus infected in human HG23 cells; assay type: toxicity, cell-based; settings: read-out: Ratio CC50/EC50
[6] = test system: Norovirus; test: Antiviral activity against human norovirus infected in HG23 cells assessed as inhibition of neomycin phosphotransferase protein expression after 3 days by Western blot analysis; assay type: functional, organism-based; settings: HG23, 72 h
Procedure, shortened: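 HG23 replicon cells were given DMSO or increasing compound concentrations for 3 days. Whole-cell RIPA extracts were quantified by Bradford assay and equal protein amounts run on SDS-PAGE. Blots on PVDF were probed with rabbit anti-neomycin phosphotransferase (1:500), with anti-HSF-1 (1:1000) on blots. EC50 came from dose-response; values are means of a representative triplicate experiment.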

[7] = biological target: T1, Heat shock factor protein 1 (Homo sapiens) (UniProt Q00613); test: Activation of HSF-1 in human HG23 cells transfected with human norovirus after 72 hrs by dual-luciferase reporter gene assay; assay type: cell-based
T1 sequence (whole entry): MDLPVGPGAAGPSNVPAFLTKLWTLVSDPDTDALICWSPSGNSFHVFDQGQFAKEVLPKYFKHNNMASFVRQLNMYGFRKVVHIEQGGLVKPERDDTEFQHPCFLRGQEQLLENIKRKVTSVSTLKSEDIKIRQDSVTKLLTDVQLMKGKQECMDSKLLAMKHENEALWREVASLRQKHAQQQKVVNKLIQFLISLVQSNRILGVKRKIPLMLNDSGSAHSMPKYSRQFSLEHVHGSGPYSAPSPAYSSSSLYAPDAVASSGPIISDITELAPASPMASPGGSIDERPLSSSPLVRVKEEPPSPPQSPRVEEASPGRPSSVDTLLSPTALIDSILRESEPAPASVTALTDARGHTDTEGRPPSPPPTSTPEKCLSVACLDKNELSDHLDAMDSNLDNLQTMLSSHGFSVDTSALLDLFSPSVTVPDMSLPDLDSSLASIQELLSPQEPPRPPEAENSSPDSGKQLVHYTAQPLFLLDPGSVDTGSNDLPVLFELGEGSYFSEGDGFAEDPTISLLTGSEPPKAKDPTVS
Procedure, shortened: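 HG23 cells carrying the NV replicon were transfected with a Cignal finder reporter array and then given DMSO or 10 μM test compound for 72 h. Luciferase activity for each pathway was read with a dual-luciferase reagent.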

[8] = Metabolic stability in human liver microsomes assessed as compound remaining at 1 uM preincubated for 5 mins followed by NADPH addition and measured after 30 mins by LC-MS/MS analysis relative to control; assay type: ADME, Microsome; settings: read-out: Stability
Procedure, shortened: (§2)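 Human or mouse liver microsomes (0.5 mg/ml) in 0.1 M phosphate buffer pH 7.4 were preincubated with compound at 1 μM for 5 min at 37 °C. An NADPH regeneration system was then added or omitted, and incubation continued 30 min at 37 °C. Reactions were stopped with acetonitrile containing internal standard. Parent compound remaining was measured by LC-MS/MS (C18 column, 0.1% formic acid water/acetonitrile).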

[9] = test system: Norovirus GII.4; test: Inhibition of norovirus GII.4 RNA-dependent RNA polymerase using poly(C)RNA as substrate incubated for 10 mins and measured after 15 mins by picogreen staining based assay
Procedure, shortened: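 Recombinant human norovirus GII.4 Sydney 2012 RdRp (400 ng) was preincubated with compound (10 μM) or DMSO (0.5% v/v) for 10 min at 25 °C. It was then added to 5 μM rGTP, 6 μg/mL poly(C), 2.5 mM MnCl₂, 5 mM DTT, 0.01% BSA and 0.005% Tween 20 in 20 mM Tris-HCl pH 7.5. After 15 min at 25 °C, reactions were stopped with 10 mM EDTA and dsRNA quantified by PicoGreen fluorescence (ex 480/em 520). Two independent experiments were run in triplicate.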

[10] = Metabolic stability in human liver microsomes assessed as compound remaining at 1 uM after 30 mins in absence of NADPH by LC-MS/MS analysis relative to control; assay type: ADME, Microsome; settings: read-out: Stability; procedure, shortened: as §2
[11] = Metabolic stability in mouse liver microsomes assessed as compound remaining at 1 uM preincubated for 5 mins followed by NADPH addition and measured after 30 mins in presence of NADPH relative to control; assay type: ADME, Microsome; settings: read-out: Stability; procedure, shortened: as §2
[12] = Metabolic stability in mouse liver microsomes assessed as compound remaining at 1 uM after 30 mins in absence of NADPH by LC-MS/MS analysis relative to control; assay type: ADME, Microsome; settings: read-out: Stability; procedure, shortened: as §2

| SMILES | Activity [1] | viability at 72 h, 10 µM [2] | further results |
| --- | --- | --- | --- |
| C=Cc1c(OC)cc(/C=C/c2ccc(C(=O)N3CCN(Cc4ccc(OC)cc4)CC3)cc2)cc1OC | 30.4% | 21.5% |  |
| C=Cc1ccc(/C=C/c2cc(OC)cc(OC)c2)cc1 | 77.1% | 138% |  |
| C=Cc1c(OC)cc(/C=C/c2ccc(C(=O)Nc3ccc(C(F)(F)F)cc3)cc2)cc1OC | 70.8% | 92.5% |  |
| COc1cc(/C=C/c2cc(OC)c(Br)c(OC)c2)cc(OC)c1 | 184.9% | 99.7% |  |
| C=Cc1c(OC)cc(CCc2ccc(C(=O)N3CCN(Cc4ccc(C(F)(F)F)cc4)CC3)cc2)cc1OC | 132.1% | 77.3% |  |
| C=Cc1c(OC)cc(/C=C/c2ccc(C(=O)N3CCN(CCO)CC3)cc2)cc1OC | 110.4% | 93.3% |  |
| C[C@@]1(O)[C@H](O)[C@@H](CO)O[C@H]1n1ccc(N)nc1=O | 24.8% | 78.5% | CC50 at 72 h [3]: 12.2 µM; EC50 [4]: 4 µM; selectivity ratio [5]: 3.1; EC50 [6]: 4.8 µM; Activity [7]: Active |
| COc1ccc(CCN(C)CCCC(C#N)(c2ccc(OC)c(OC)c2)C(C)C)cc1OC (stereo not given) [VERAPAMIL] |  |  | remaining at 0.5 h, 1 µM [8]: 13.6% |
| C=Cc1c(OC)cc(/C=C/c2ccccc2C(F)(F)F)cc1OC | 83.2% | 99.7% |  |
| C=Cc1c(OC)cc(/C=C/c2ccc(C(=O)OCc3ccc(F)cc3)cc2)cc1OC | 36% | 101% |  |
| C=Cc1c(OC)cc(/C=C/c2ccc(C(=O)NCCc3c[nH]c4ccccc34)cc2)cc1OC | 46.6% | 106% |  |
| C=Cc1c(OC)cc(/C=C/c2ccc(C(=O)N3CCN(Cc4ccc(F)cc4)CC3)cc2)cc1OC | 12.1% | 55.7% |  |
| C=CCNC(=O)c1ccc(/C=C/c2cc(OC)c(C=C)c(OC)c2)cc1 | 62.4% | 91.6% |  |
| C=Cc1c(OC)cc(/C=C/c2ccc(C(=O)OCc3ccccc3)cc2)cc1OC | 134.9% | 106% |  |
| C=Cc1c(OC)cc(/C=C/c2ccc(C(F)(F)F)cc2)cc1OC | 19.4% | 97.5% | CC50 at 72 h [3]: > 10 µM; EC50 [4]: 4.4 µM; selectivity ratio [5]: > 2.2; EC50 [6]: 8 µM |
| C=Cc1c(OC)cc(/C=C/c2ccc(F)cc2)cc1OC | 38.4% | 93.2% |  |
| C=Cc1c(OC)cc(/C=C/c2cc(OC)cc(OC)c2)cc1OC | 43.4% | 99.6% |  |
| COc1cc(/C=C/c2cc(OC)c(CCO)c(OC)c2)cc(OC)c1 | 272.8% | 99.8% |  |
| C#CCOC(=O)c1ccc(/C=C/c2cc(OC)c(C=C)c(OC)c2)cc1 | 71.3% | 103% |  |

| SMILES | Activity [1] | viability at 72 h, 10 µM [2] | further results |
| --- | --- | --- | --- |
| C=Cc1c(OC)cc(/C=C/c2ccc(C(=O)NCCc3ccc(O)cc3)cc2)cc1OC | 40.8% | 103% |  |
| C=Cc1c(OC)cc(/C=C/c2ccc(C(=O)OCc3ccc(C(F)(F)F)cc3)cc2)cc1OC | 58.4% | 109% |  |
| C=Cc1c(OC)cc(/C=C/c2ccc(C(=O)NCCc3ccncc3)cc2)cc1OC | 15.4% | 100% | CC50 at 72 h [3]: > 100 µM; EC50 [4]: 2 µM; selectivity ratio [5]: > 50; EC50 [6]: 0.71 µM; inhibition [9]: inactive; remaining at 0.5 h, 1 µM [8]: 20%; remaining at 0.5 h, 1 µM [10]: 92.1%; remaining at 0.5 h, 1 µM [11]: 67.7%; remaining at 0.5 h, 1 µM [12]: 88.4% |
| OCCc1ccc(/C=C/c2ccccc2)cc1 | 43.2% | 101% |  |
| C=Cc1c(OC)cc(/C=C/c2ccc(C(=O)OC)cc2)cc1OC | 58.2% | 111% |  |
| C=Cc1c(OC)cc(/C=C/c2ccc(C(=O)O)cc2)cc1OC | 81.3% | 112% |  |
| C=Cc1c(OC)cc(/C=C/c2cccc(C(F)(F)F)c2)cc1OC | 66.6% | 98.4% |  |
| C=Cc1c(OC)cc(/C=C/c2ccc(C(=O)N3CCN(C(C)C)CC3)cc2)cc1OC | 55.3% | 60.5% |  |
| COc1cc(/C=C/c2cc(O)c(CCO)c(O)c2)cc(OC)c1 | 200.8% | 99% |  |
| COc1cc(/C=C/c2cc(OC)cc(OC)c2)cc(OC)c1 | 119% | 99.2% |  |
| C=Cc1c(OC)cc(/C=C/c2ccc(C(=O)NCCc3ccccn3)cc2)cc1OC | 13.5% | 96.3% | CC50 at 72 h [3]: > 100 µM; EC50 [4]: 1.44 µM; selectivity ratio [5]: > 69; EC50 [6]: 1.97 µM; inhibition [9]: inactive; remaining at 0.5 h, 1 µM [8]: 44.1%; remaining at 0.5 h, 1 µM [10]: > 100%; remaining at 0.5 h, 1 µM [11]: 38.3%; remaining at 0.5 h, 1 µM [12]: 83.1% |
| C=Cc1c(OC)cc(/C=C/c2ccc(OCOC)cc2)cc1OC | 165.7% | 97.5% |  |
| C=Cc1c(OC)cc(/C=C/c2ccc(C(=O)NCc3ccco3)cc2)cc1OC | 33.8% | 109% |  |
| Brc1ccc(/C=C/c2ccccc2)cc1 | 54.5% | 130% |  |
| CCc1c(OC)cc(/C=C/c2cc(OC)cc(OC)c2)cc1OC | 94% | 69.3% |  |
| C=Cc1ccc(/C=C/c2ccccc2)cc1 | 26.5% | 102% |  |
| C=Cc1c(OC)cc(/C=C/c2ccc(C(=O)NCCc3ccccc3)cc2)cc1OC | 28.4% | 99.7% |  |
| C=Cc1c(OC)cc(/C=C\c2ccc(C(=O)N3CCN(Cc4ccc(C(F)(F)F)cc4)CC3)cc2)cc1OC | 64.9% | 90.9% |  |
